Compounds with a hit are over-represented: about 0.55% of the library has one in this group of screens.
OXTR potentiator: potentiates the human oxytocin receptor response; CHO-OTR cells, Fluo-8 calcium fluorescence, potentiator mode; 0% = oxytocin EC15, 100% = EC100; activation, % at 3 µM; 320,000 compounds, 0.061% hits;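 active = activation above that plate's cutoff, the mean activation of tested compounds plus 3 SD, cut at about 6.6% in these data, passing the limit was not always enough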
Target sequence (P30559 whole entry, looked up): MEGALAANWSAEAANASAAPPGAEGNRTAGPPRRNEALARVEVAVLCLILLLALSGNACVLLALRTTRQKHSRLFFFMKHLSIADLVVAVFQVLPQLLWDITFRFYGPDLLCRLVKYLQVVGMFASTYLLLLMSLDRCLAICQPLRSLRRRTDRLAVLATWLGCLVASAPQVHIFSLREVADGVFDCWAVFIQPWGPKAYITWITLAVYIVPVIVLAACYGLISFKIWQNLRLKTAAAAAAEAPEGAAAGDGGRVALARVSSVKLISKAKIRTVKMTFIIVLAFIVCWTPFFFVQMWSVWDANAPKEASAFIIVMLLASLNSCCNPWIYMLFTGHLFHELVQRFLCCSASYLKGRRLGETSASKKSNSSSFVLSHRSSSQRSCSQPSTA
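Material: CHO-OTR cells, human receptor; compound dosing: single dose, 3.0 µM nominal final compound concentration; schedule: 6 min compound pre-incubation at room temperature, 100 s kinetic read; measured by: kinetic Fluo-8 calcium fluorescence; read-out basis: % activation vs EC15 and EC100 oxytocin; controls: EC15 oxytocin alone as 0%, 75 nM oxytocin as 100%; replicates: singlicate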
TRPML3 ag: activates the human TRPML3 channel; HEK293 TRPML3-YFP, Fluo-8 calcium fluorescence; 100% = the carbachol control signal; activation, % at 3 µM; 220,000 compounds, 0.29% hits; AID 1448;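 active = activation above its plate's cutoff, the mean activation of the plate's test wells plus 3 SD, cut at about 12% in these data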
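Material: TRPML3-YFP stable HEK293 cells | Dosing: One concentration, 3 µM nominal, 0.3% DMSO | Timing: 125 s total fluorescence read per well | Technique: Fluo-8 calcium dye fluorescence, ex 470-495, em 515-575 nm | Measure: Percent activation from peak-to-basal fluorescence ratio, scaled between DMSO and carbachol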
TRPN1 ag: agonists of zebrafish TRPN1 channel | HEK293 zebrafish TRPN1-YFP, Fluo-8 calcium fluorescence; 100% = response to 87 µM carbachol | activation, % at 3 µM | 220,000 compounds, 0.18% hits;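 active = activation above its plate's cutoff, the mean activation of test wells on that plate plus 3 SD, cut at about 19% in these data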
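Assay system: Zebrafish TRPN1-YFP in HEK293 cells | Incubation: Dye loading 1 h at 37 °C, then 30 min room temperature | Measured by: Kinetic Fluo-8 fluorescence, ex 470-495, em 515-575 nm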
OXTR agonist: agonists of human oxytocin receptor. activation, % at 3 µM. CHO-OTR cells, Fluo-8 calcium fluorescence; normalized: DMSO 0%, oxytocin 100%. 320,000 compounds, 0.32% hits;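 active = activation above the mean of all tested compounds plus 3 SD, cutoff set per screening run, cut at about 20% in these data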;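 also: peak over basal fluorescence ratio from a 100 s FLIPR kinetic read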
V1aR counter: counter-screen for oxytocin receptor agonists: human V1a receptor agonists; P37288; CHO-V1R cells, Fluo-8 calcium fluorescence, agonist mode; 0% DMSO, 100% 3 nM vasopressin; activation, % at 3 µM; 320,000 compounds, 0.25% hits;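 active = activation above the mean activation of all tested compounds plus 3 SD, per screening run, cut at about 20% in these data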;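 also: signal is peak over basal fluorescence ratio across a 100 second FLIPR read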
V1aR agonist cf: confirmation of human vasopressin V1a receptor agonists; shares compounds with V1aR counter; CHO-V1R cells, Fluo-8 calcium fluorescence, agonist; activation, % at 3 µM; 180 compounds, 20% hits; AID 434964;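 active = average activation exceeds primary screen hit cutoff, cut at about 21% in these data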;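 also: peak over basal fluorescence ratio during a 100 s FLIPR read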
OXTR counter: counter-screen for V1a receptor agonists: oxytocin receptor agonists; shares compounds with V1aR counter; CHO-OTR cells, Fluo-8 calcium fluorescence, agonist; activation, % at 3 µM; 180 compounds, 10% hits;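 active = mean activation over three repeats above the cutoff from the earlier oxytocin receptor agonist screen, cut at about 20% in these data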;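 also: peak over minimum fluorescence ratio within a 100 second FLIPR read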
Large screens that a line does not name were inactive (follow-up assays come after a bar, where shown).

Cc1ccc(S(=O)(=O)N(C)c2ccc3ccccc3c2)cc1	none
COc1cccc(N2CCN(c3ccc(S(=O)(=O)N4CCN(C)CC4)cc3[N+](=O)[O-])CC2)c1	V1aR counter 21 (no result: TRPML3 ag, TRPN1 ag) | V1aR agonist cf inactive | OXTR counter inactive
C#CCOCCOCCOCCNc1nc(N2CCN(C(=O)CCCCCCCCCCNC(=O)[C@H]([C@@H](C)CC)n3cc(CCCCCN)nn3)CC2)nc(N2CCN(C(=O)CCCCCCCCCCNC(=O)[C@H](CCCCN)n3cc(CCCC(=O)O)nn3)CC2)n1	V1aR counter 20 (no result: TRPML3 ag, TRPN1 ag) | V1aR agonist cf inactive | OXTR counter inactive
O=S(=O)(NC1CCCCC1N1CCN(c2ccccc2F)CC1)c1ccc(Cl)cc1 (stereo not drawn)	none (no result: TRPML3 ag, TRPN1 ag)
CC(=O)c1ccc(NC(=O)C(C)Sc2nnc(-c3ccncc3)n2C2CC2)cc1 (stereo not drawn)	none (no result: TRPML3 ag, TRPN1 ag)
COc1ccc(CCNC(=O)C2CC(O)CN2S(=O)(=O)c2ccc(Cl)cc2)cc1OC (stereo not drawn)	none (no result: TRPML3 ag, TRPN1 ag)
O=C(O)c1cccc(CSc2nc(-c3ccc(Cl)cc3)cc(C(F)(F)F)n2)c1	V1aR counter 21.4 | V1aR agonist cf inactive | OXTR counter inactive
Cc1c(NC(=O)CSc2ccccc2C(=O)Nc2cccnc2)c(=O)n(-c2ccccc2)n1C	V1aR counter 31 | V1aR agonist cf inactive | OXTR counter inactive
Cc1ccc2sc(N(CCCN(C)C)C(=O)CCS(=O)(=O)c3ccccc3)nc2c1C	V1aR counter 24.3 (no result: TRPML3 ag, TRPN1 ag) | V1aR agonist cf inactive | OXTR counter inactive
O=C(CNC(=O)c1ccco1)NNC(=O)c1n[nH]c(=O)c2ccccc12	none (no result: TRPML3 ag, TRPN1 ag)
COc1ccc(CC(=O)Nc2ccc(NC(=O)c3ccccc3F)cc2)cc1	V1aR counter 31.9 | V1aR agonist cf inactive | OXTR counter inactive
O=C(COC(=O)C1CCN(S(=O)(=O)c2ccccc2)CC1)NCCc1ccccc1	none (no result: TRPML3 ag, TRPN1 ag)
CCOc1ccc(/C=C2/SC(=S)N(C(C(=O)O)c3ccccc3)C2=O)cc1OCC (stereo not drawn)	none (no result: OXTR potentiator, OXTR agonist, V1aR counter)
CCCCCCCCCCOC(=O)C[N+](C)(C)C/C=C(/C)Cl	none
O=C(Nc1ccc(SC(F)F)cc1)c1ccc(F)cc1	none
N#Cc1cccc(NC(=O)CSc2ccc3c4c(cccc24)C(=O)c2ccccc2-3)c1	V1aR counter 41 | V1aR agonist cf 107 | OXTR counter 84
COc1ccc(C(=O)O)cc1S(=O)(=O)N(C)CCc1cccnc1	none
O=C(Nc1ncc(S(=O)(=O)c2ccc([N+](=O)[O-])cc2)s1)c1ccc2ccccc2c1	none
Cc1cccc(N/C(N)=N/c2nc(C)cc(C)n2)c1	V1aR counter 21.5 | V1aR agonist cf inactive | OXTR counter inactive
Oc1ccc(Cl)cc1C=Nc1ccc2c3c(cccc13)CC2	V1aR counter 51 | V1aR agonist cf inactive | OXTR counter inactive
COc1ccc(N=C2NC(=O)S/C2=C\c2ccc(N(C)C)cc2)cc1	V1aR counter 21.1 | V1aR agonist cf 25.8 | OXTR counter 19.9
CCOc1cc(/C=C2\CCCc3c2nc2ccccc2c3C(=O)O)ccc1OC	V1aR counter 60 (no result: TRPML3 ag, TRPN1 ag) | V1aR agonist cf inactive | OXTR counter inactive
COc1ccc(NC(=O)CSc2nc3nc(C)cc(C)c3c(=O)[nH]2)cc1	V1aR counter 23 (no result: TRPML3 ag, TRPN1 ag) | V1aR agonist cf inactive | OXTR counter inactive
Cc1cc(C(C)(C)C)oc1C(=O)N(CC(=O)NC1CCCC1)c1ccc(F)cc1	none
N#CCCn1nc(-c2ccccc2)cc1Nc1ccccc1NC(=O)C(F)(F)F	none
